Data as given in ChEMBL document CHEMBL2150881, “JD-5006 and JD-5037: peripherally restricted (PR) cannabinoid-1 receptor blockers related to SLV-319 (Ibipinabant) as metabolic disorder therapeutics devoid of CNS liabilities” (Bioorg Med Chem Lett, 2012).
pIC50: −log10 of the molar value.

Key:
[1] = biological target: T1, Cannabinoid receptor 1 (Homo sapiens, UniProt P21554); experiment: Displacement of 3[H]ligand from recombinant human CB1 receptor
How it was run: (§1)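 Radioligand displacement from human recombinant CB1 and CB2 protein by a [³H] ligand. Initial screen at two concentrations in duplicate, with values >100 nM estimated. Percent inhibition read at 100 nM. IC₅₀ taken from four-point concentration curves run in duplicate.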

[2] = biological target: Cannabinoid receptor 2 (Homo sapiens, UniProt P34972); experiment: Displacement of 3[H]ligand from recombinant human CB2 receptor; how it was run: as §1
Sequence of Cannabinoid receptor 2 (P34972 whole entry): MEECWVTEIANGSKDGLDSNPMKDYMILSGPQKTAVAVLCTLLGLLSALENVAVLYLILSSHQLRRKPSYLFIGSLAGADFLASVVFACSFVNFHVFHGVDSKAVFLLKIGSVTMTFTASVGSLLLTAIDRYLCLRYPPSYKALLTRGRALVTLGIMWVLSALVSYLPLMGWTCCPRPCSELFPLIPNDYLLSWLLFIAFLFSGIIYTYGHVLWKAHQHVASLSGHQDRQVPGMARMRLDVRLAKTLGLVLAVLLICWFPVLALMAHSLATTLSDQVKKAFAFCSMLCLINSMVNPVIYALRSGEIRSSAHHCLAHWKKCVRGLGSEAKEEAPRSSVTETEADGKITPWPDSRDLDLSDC

[3] = Apparent permeability from basolateral to apical side in MDR expressing MDCK cells by LC-MS-MS analysis; assay type: ADME, cell-based, Canis lupus familiaris; settings: dog, MDCK-MDR1
How it was run: (§2)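 Permeability measured across MDR-MDCK kidney cell monolayers, giving apparent permeability (Papp) in the apical-to-basolateral and basolateral-to-apical directions.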

[4] = Apparent permeability from apical to basolateral side in MDR expressing MDCK cells by LC-MS-MS analysis; assay type: ADME, cell-based, Canis lupus familiaris; settings: dog, MDCK-MDR1; how it was run: as §2
[5] = Efflux ratio of permeability from […] in MDR expressing MDCK cells; assay type: ADME, cell-based, Canis lupus familiaris; settings: dog, MDCK-MDR1
[6] = Plasma concentration in chow fed mouse at 100 mg/kg, po for 3 days measured after 1 hr post last dose; assay type: ADME, organism-based; set-up: dose 100 mg/kg, route oral
How it was run: (§3)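 Chow-fed mice were dosed orally at 100 or 20 mg/kg for 3 consecutive days. Plasma and brain were taken 1 h after the last dose. Proteins were precipitated with 3× volume ice-cold acetonitrile containing internal standard, then centrifuged 15 min at 4 °C. Analysis by LC/MS/MS against calibrators in plasma or brain homogenate (1000 to 1.6 nM). Brain is given as ng/gm and also as % of plasma.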

[7] = tested on: Brain; experiment: Drug uptake in chow fed mouse brain assessed per gram of tissue at 100 mg/kg, po for 3 days measured 1 hr post last dose; assay type: ADME, organism-based; set-up: dose 100 mg/kg, route oral; settings: in vivo; how it was run: as §3
[8] = tested on: Mus musculus; experiment: In vivo receptor occupancy at CB1 receptor in mouse hippocampus assessed as inhibition of [3H]SR141716A binding at 3 mg/kg, po for 3 days measured after 1 hr post last dose; assay type: functional
How it was run: (§4)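 Chow-fed mice dosed orally once daily at 3 or 30 mg/kg for 3 consecutive days, killed 1 h after the last dose. [3H]SR141716A was given by lateral tail-vein injection 30 min before euthanasia. Hippocampus, cerebellum and brain stem (reference region) were scintillation-counted as DPM/mg. Binding potential = (receptor − reference)/reference. Occupancy (%) = 100 × (vehicle BP − drug BP)/vehicle BP. 5 animals per dose.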

[9] = tested on: Mus musculus; experiment: In vivo receptor occupancy at CB1 receptor in mouse hippocampus assessed as inhibition of [3H]SR141716A binding at 30 mg/kg, po for 3 days measured after 1 hr post last dose; assay type: functional; how it was run: as §4
[10] = tested on: Mus musculus; experiment: In vivo receptor occupancy at CB1 receptor in mouse cerebellum assessed as inhibition of [3H]SR141716A binding at 3 mg/kg, po for 3 days measured after 1 hr post last dose; assay type: functional; how it was run: as §4
[11] = biological target: T1, Cannabinoid receptor 1; experiment: Displacement of 3[H]ligand from recombinant human CB1 receptor at 100 nM; how it was run: as §1
[12] = biological target: Cannabinoid receptor 1 (Mus musculus) (UniProt P47746); settings: Cerebellum, 30 mg/kg
Sequence of Cannabinoid receptor 1 (Mus musculus) (P47746 whole entry): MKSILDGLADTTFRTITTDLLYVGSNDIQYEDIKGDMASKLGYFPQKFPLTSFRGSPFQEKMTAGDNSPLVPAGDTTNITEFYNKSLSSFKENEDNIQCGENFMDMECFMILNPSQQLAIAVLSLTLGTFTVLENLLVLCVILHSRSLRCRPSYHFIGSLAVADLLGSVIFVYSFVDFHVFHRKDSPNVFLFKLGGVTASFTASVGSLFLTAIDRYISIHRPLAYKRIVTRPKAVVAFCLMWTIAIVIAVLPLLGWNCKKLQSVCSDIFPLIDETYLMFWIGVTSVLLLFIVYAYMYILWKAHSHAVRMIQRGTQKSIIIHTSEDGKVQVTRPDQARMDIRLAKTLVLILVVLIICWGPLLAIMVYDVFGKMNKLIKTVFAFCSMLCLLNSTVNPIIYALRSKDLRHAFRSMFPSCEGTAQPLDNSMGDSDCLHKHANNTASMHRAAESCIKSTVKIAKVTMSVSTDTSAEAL

T1 sequence (P21554 whole entry): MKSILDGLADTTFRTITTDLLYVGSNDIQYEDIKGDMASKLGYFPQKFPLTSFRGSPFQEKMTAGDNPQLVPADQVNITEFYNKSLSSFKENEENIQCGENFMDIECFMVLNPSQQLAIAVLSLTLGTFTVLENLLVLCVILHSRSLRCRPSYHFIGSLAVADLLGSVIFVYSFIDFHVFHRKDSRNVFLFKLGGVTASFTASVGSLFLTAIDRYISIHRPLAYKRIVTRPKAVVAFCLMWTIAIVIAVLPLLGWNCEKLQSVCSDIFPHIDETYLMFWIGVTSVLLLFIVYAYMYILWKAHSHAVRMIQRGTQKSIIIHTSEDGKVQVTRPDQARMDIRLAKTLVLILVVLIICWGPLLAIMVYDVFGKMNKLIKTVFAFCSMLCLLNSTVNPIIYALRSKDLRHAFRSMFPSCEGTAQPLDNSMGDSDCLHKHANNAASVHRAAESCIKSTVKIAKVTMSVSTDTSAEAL

SMILES | pIC50 [1] | pIC50 [2] | further results
CC(C)(C)[C@H](N/C(=N\S(=O)(=O)c1ccc(Cl)cc1)N1CC(c2ccccc2)C(c2ccc(Cl)cc2)=N1)C(N)=O (some centres undefined) | 8.70 | < 5.30 | Papp B→A [3]: < 0.1 ×10⁻⁶ cm/s; Papp A→B [4]: 0.7 ×10⁻⁶ cm/s
CN=C(NS(=O)(=O)c1ccc(OCC(N)=O)cc1)N1CC(c2ccccc2)C(c2ccc(Cl)cc2)=N1 (racemic) | < 5.30 |  | 
COc1ccc(S(=O)(=O)NC(=N[C@H](C(=O)NCC(N)=O)C(C)C)N2CC(c3ccccc3)C(c3ccc(Cl)cc3)=N2)cc1 (some centres undefined) | < 7.00 | < 5.30 | 
NC(=O)CCN=C(NS(=O)(=O)c1ccc(Cl)cc1)N1CC(c2ccccc2)C(c2ccc(Cl)cc2)=N1 (racemic) | 7.49 | < 5.30 | Papp B→A [3]: 58 ×10⁻⁶ cm/s; Papp A→B [4]: 0.88 ×10⁻⁶ cm/s; efflux ratio [5]: 66
NC(=O)CN=C(NS(=O)(=O)c1ccc(Cl)cc1)N1CC(c2ccccc2)C(c2ccc(Cl)cc2)=N1 (single isomer, unassigned; enantiomer 1) | 7.49 | < 5.30 | concentration at 1 h [6]: 16700 ng/mL; Drug uptake [7]: 685 ng/g; Occ [8]: 10%; Occ [9]: 3%; Occ [10]: 0%
CCOC(=O)c1ccc(S(=O)(=O)NC(=NC)N2CC(c3ccccc3)C(c3ccc(Cl)cc3)=N2)cc1 (racemic) | 7.00 |  | 
NC(=O)[C@@H](O)CCN/C(=N\S(=O)(=O)c1ccc(Cl)cc1)N1CC(c2ccccc2)C(c2ccc(Cl)cc2)=N1 (some centres undefined) | 7.18 | < 5.30 | 
C[C@@H](O)[C@H](N/C(=N\S(=O)(=O)c1ccc(Cl)cc1)N1CC(c2ccccc2)C(c2ccc(Cl)cc2)=N1)C(=O)N[C@@H](CO)C(N)=O (some centres undefined) | 8.15 | < 6.00 | 
C[C@H](NC(=O)[C@H](C)N/C(=N\S(=O)(=O)c1ccc(Cl)cc1)N1CC(c2ccccc2)C(c2ccc(Cl)cc2)=N1)C(N)=O (some centres undefined) | 7.57 | < 5.30 | Papp A→B [4]: 0.3 ×10⁻⁶ cm/s
COc1ccc(S(=O)(=O)/N=C(\N[C@@H](C)C(=O)N[C@@H](CO)C(N)=O)N2CC(c3ccccc3)C(c3ccc(Cl)cc3)=N2)cc1 (some centres undefined) | < 7.00 | < 5.30 | 
COc1ccc(S(=O)(=O)NC(=NCC(N)=O)N2CC(c3ccccc3)C(c3ccc(Cl)cc3)=N2)cc1 (centres undefined) | 7.00 | < 5.30 | 
CN/C(=N\S(=O)(=O)c1ccc(NC(C)=O)cc1)N1CC(c2ccccc2)C(c2ccc(Cl)cc2)=N1 (racemic) | < 6.00 |  | 
C[C@@H](O)[C@H](N/C(=N/S(=O)(=O)c1ccc(Cl)cc1)N1CC(c2ccccc2)C(c2ccc(Cl)cc2)=N1)C(N)=O (some centres undefined) | 8.15 | < 5.30 | Papp B→A [3]: 18.6 ×10⁻⁶ cm/s; Papp A→B [4]: < 0.9 ×10⁻⁶ cm/s; efflux ratio [5]: > 20
CN/C(=N\S(=O)(=O)c1ccc(C(=O)O)cc1)N1CC(c2ccccc2)C(c2ccc(Cl)cc2)=N1 (racemic) | < 5.30 |  | 
C[C@H](N/C(=N\S(=O)(=O)c1ccc(O)cc1)N1CC(c2ccccc2)C(c2ccc(Cl)cc2)=N1)C(N)=O (some centres undefined) | < 6.30 | < 5.30 | 
CC(C)(N/C(=N\S(=O)(=O)c1ccc(Cl)cc1)N1CC(c2ccccc2)C(c2ccc(Cl)cc2)=N1)C(N)=O (racemic) | 8.07 | < 6.00 | 
COC(=O)CN/C(=N\S(=O)(=O)c1ccc(Cl)cc1)N1CC(c2ccccc2)C(c2ccc(Cl)cc2)=N1 (centres undefined) |  |  | inhibition [11]: 88%
C[C@H](O)[C@@H](N=C(NS(=O)(=O)c1ccc(Cl)cc1)N1CC(c2ccccc2)C(c2ccc(Cl)cc2)=N1)C(N)=O (some centres undefined) | < 7.00 | < 5.30 | 
CC(C)[C@H](N/C(=N\S(=O)(=O)c1ccc(Cl)cc1)N1C[C@H](c2ccccc2)C(c2ccc(Cl)cc2)=N1)C(N)=O | 9.30 | < 6.00 | Occ [8]: 10%; Occ [9]: 0%; Occ [10]: 0%; Occ [12]: 0%
CN=C(NS(=O)(=O)c1ccc(C(=O)NO)cc1)N1CC(c2ccccc2)C(c2ccc(Cl)cc2)=N1 (racemic) | < 5.30 |  | 
O=C(O)[C@@H](O)CCN=C(NS(=O)(=O)c1ccc(Cl)cc1)N1CC(c2ccccc2)C(c2ccc(Cl)cc2)=N1 (some centres undefined) | < 6.00 |  | 
O=C(O)CN=C(NS(=O)(=O)c1ccc(Cl)cc1)N1CC(c2ccccc2)C(c2ccc(Cl)cc2)=N1 (centres undefined) | < 6.00 |  | 
CC(C)[C@H](N/C(=N\S(=O)(=O)c1ccc(Cl)cc1)N1C[C@@H](c2ccccc2)C(c2ccc(Cl)cc2)=N1)C(N)=O | < 6.00 |  | 
CN=C(NS(=O)(=O)c1ccc(OC)cc1)N1CC(c2ccccc2)C(c2ccc(Cl)cc2)=N1 (racemic) | 7.00 |  | 

SMILES | pIC50 [1] | pIC50 [2] | further results
NC(=O)[C@H](Cc1ccccc1)N/C(=N\S(=O)(=O)c1ccc(Cl)cc1)N1CC(c2ccccc2)C(c2ccc(Cl)cc2)=N1 (some centres undefined) |  |  | inhibition [11]: 61%
COc1cccc(S(=O)(=O)/N=C(\N[C@H](C(N)=O)C(C)C)N2CC(c3ccccc3)C(c3ccc(Cl)cc3)=N2)c1 (some centres undefined) | 8.40 | < 6.00 | 
COc1ccc(S(=O)(=O)NC(=N[C@@H](C)C(N)=O)N2CC(c3ccccc3)C(c3ccc(Cl)cc3)=N2)cc1 (some centres undefined) | 7.15 | < 5.30 | 
C[C@H](N/C(=N\S(=O)(=O)c1ccc(Cl)cc1)N1CC(c2ccccc2)C(c2ccc(Cl)cc2)=N1)C(=O)NCC(N)=O (some centres undefined) | 8.00 | < 6.00 | 
COC(=O)[C@H](C)N/C(=N\S(=O)(=O)c1ccc(Cl)cc1)N1CC(c2ccccc2)C(c2ccc(Cl)cc2)=N1 (some centres undefined) |  |  | inhibition [11]: 96%
CC(C)[C@H](N/C(=N\S(=O)(=O)c1ccc(Cl)cc1)N1CC(c2ccccc2)C(c2ccc(Cl)cc2)=N1)C(=O)N[C@@H](C)C(N)=O (some centres undefined) | 7.00 | < 5.30 | 
C[C@H](N/C(=N\S(=O)(=O)c1ccc(Cl)cc1)N1CC(c2ccccc2)C(c2ccc(Cl)cc2)=N1)C(N)=O (some centres undefined) | 7.70 | < 6.00 | Papp B→A [3]: 9.25 ×10⁻⁶ cm/s; Papp A→B [4]: 2.44 ×10⁻⁶ cm/s; efflux ratio [5]: 3.8
NC(=O)CN/C(=N\S(=O)(=O)c1ccc(Cl)cc1)N1CC(c2ccccc2)C(c2ccc(Cl)cc2)=N1 (single isomer, unassigned; enantiomer 1) |  |  | Occ [12]: 0%
CC(C)[C@H](N/C(=N\S(=O)(=O)c1ccc(Cl)cc1)N1CC(c2ccccc2)C(c2ccc(Cl)cc2)=N1)C(N)=O (some centres undefined) | 8.70 | < 6.00 | Papp B→A [3]: 16.6 ×10⁻⁶ cm/s; Papp A→B [4]: 1.08 ×10⁻⁶ cm/s; concentration at 1 h [6]: 3850 ng/mL; Drug uptake ([7]; BLD = below limit of detection): BLD
NC(=O)CN=C(NS(=O)(=O)c1ccc(O)cc1)N1CC(c2ccccc2)C(c2ccc(Cl)cc2)=N1 (centres undefined) | < 7.00 | 5.30 | 
CCOC(=O)Nc1ccc(S(=O)(=O)NC(=NC)N2CC(c3ccccc3)C(c3ccc(Cl)cc3)=N2)cc1 (racemic) | 6.52 |  | 
CN/C(=N\S(=O)(=O)c1ccc(C(N)=O)cc1)N1CC(c2ccccc2)C(c2ccc(Cl)cc2)=N1 (racemic) | < 5.30 |  | 
NC(=O)[C@H](Cc1ccccc1)N=C(NS(=O)(=O)c1ccc(Cl)cc1)N1CC(c2ccccc2)C(c2ccc(Cl)cc2)=N1 (some centres undefined) |  | < 5.30 | 
CCOC(=O)[C@@H](O)CCN/C(=N\S(=O)(=O)c1ccc(Cl)cc1)N1CC(c2ccccc2)C(c2ccc(Cl)cc2)=N1 (some centres undefined) |  |  | inhibition [11]: 53%
CN=C(NS(=O)(=O)c1ccc(OCC(=O)O)cc1)N1CC(c2ccccc2)C(c2ccc(Cl)cc2)=N1 (racemic) | < 5.30 |  | 
CNC(=NS(=O)(=O)c1ccc(Cl)cc1)N1CC(c2ccccc2)C(c2ccc(Cl)cc2)=N1 (racemic) [RAC-IBIPINABANT] |  |  | Papp B→A [3]: 10 ×10⁻⁶ cm/s; Papp A→B [4]: 9.45 ×10⁻⁶ cm/s; concentration at 1 h [6]: 5130 ng/mL; Drug uptake [7]: 2080 ng/g
NC(=O)CN=C(NS(=O)(=O)c1ccc(Cl)cc1)N1CC(c2ccccc2)C(c2ccc(Cl)cc2)=N1 (single isomer, unassigned; enantiomer 2) | < 6.00 | < 6.00 | 
NC(=O)[C@H](CO)N=C(NS(=O)(=O)c1ccc(Cl)cc1)N1CC(c2ccccc2)C(c2ccc(Cl)cc2)=N1 (some centres undefined) | 7.89 | < 5.30 | 
NC(=O)C[C@H](N=C(NS(=O)(=O)c1ccc(Cl)cc1)N1CC(c2ccccc2)C(c2ccc(Cl)cc2)=N1)C(N)=O (some centres undefined) | < 7.00 | < 5.30 | 
CC(CN/C(=N\S(=O)(=O)c1ccc(Cl)cc1)N1CC(c2ccccc2)C(c2ccc(Cl)cc2)=N1)C(N)=O (racemic) | 7.59 | < 6.00 | 
C[C@H](N=C(NS(=O)(=O)c1ccc(Cl)cc1)N1CC(c2ccccc2)C(c2ccc(Cl)cc2)=N1)C(=O)O (some centres undefined) | < 6.00 |  | 
NC(=O)[C@@H](N/C(=N\S(=O)(=O)c1ccc(Cl)cc1)N1CC(c2ccccc2)C(c2ccc(Cl)cc2)=N1)C1CCC1 (some centres undefined) | 8.08 | < 6.00 | 
CC(C)[C@H](N/C(=N\S(=O)(=O)c1ccc(Cl)cc1)N1CC(c2ccccc2)C(c2ccc(Cl)cc2)=N1)C(=O)NCC(N)=O (some centres undefined) | < 7.00 | < 6.00 | 
C[C@H](N=C(NS(=O)(=O)c1ccc(Cl)cc1)N1CC(c2ccccc2)C(c2ccc(Cl)cc2)=N1)C(=O)N[C@@H](CO)C(N)=O (some centres undefined) | 8.10 | < 5.30 | 
